By Ki is commonly meant a measure of affinity in units of concentration, obtained from inhibition or displacement. Broadly, the Cmax is the peak of the concentration-time curve. As a reminder, the Papp is the rate of passage across a membrane or cell layer, normalised by area and donor concentration. The term inhibition denotes the share of the control response that was lost under treatment. High values mean a response far below the control, low ones a response near the control. Broadly, the IC50 is the point on the concentration scale where inhibition reaches its midpoint.

The source of these data is ChEMBL document CHEMBL1926564, “Design, synthesis and biological activity of original pyrazolo-pyrido-diazepine, -pyrazine and -oxazine dione derivatives as novel dual Nox4/Nox1 inhibitors” (Bioorg Med Chem, 2011).

The nature of series [1]: Volume of distribution at steady state in Sprague-Dawley rat at 5 mg/kg, iv. The following applies: in vivo, read-out: Vdss. Set-up: dose 5 mg/kg, route intravenous. Type of series: ADME, organism-based. Put shortly: (§1)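 Rats in two groups of three: 5 mg/kg iv in EDPW (10% EtOH, 10% DMA, 30% PG, 50% water) or 10 mg/kg oral in aqueous 0.5% CMC/0.25% Tween 20. Carotid arterial cannula blood sampled up to 24 h. Plasma levels by LC/MS/MS (LLOQ 1.00 ng/mL); noncompartmental analysis.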

The target in series [2] is T1, NADPH oxidase 1 (Homo sapiens, UniProt Q9Y5S8).
T1 sequence (Q9Y5S8 whole entry): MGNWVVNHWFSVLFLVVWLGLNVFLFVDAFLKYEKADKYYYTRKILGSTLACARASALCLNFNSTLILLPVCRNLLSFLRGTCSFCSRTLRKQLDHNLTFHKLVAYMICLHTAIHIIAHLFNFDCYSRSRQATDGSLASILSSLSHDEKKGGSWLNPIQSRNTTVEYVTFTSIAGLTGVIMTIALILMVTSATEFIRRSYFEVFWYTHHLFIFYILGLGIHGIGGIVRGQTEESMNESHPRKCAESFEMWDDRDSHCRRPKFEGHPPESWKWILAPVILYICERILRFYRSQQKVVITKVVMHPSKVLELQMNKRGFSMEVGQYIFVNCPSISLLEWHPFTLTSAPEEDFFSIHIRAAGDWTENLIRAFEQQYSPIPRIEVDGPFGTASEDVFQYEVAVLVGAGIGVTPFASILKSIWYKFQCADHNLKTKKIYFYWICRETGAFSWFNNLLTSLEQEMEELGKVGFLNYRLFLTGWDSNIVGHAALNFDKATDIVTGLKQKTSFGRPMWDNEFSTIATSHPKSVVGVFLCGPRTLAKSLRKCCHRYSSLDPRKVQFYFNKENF
Briefly: Antagonist activity at human NOX1 expressed in CHO cell membrane coexpressing tetracylin repressor assessed as inhibition of ROS production after 20 mins by cell-free amplex red assay. Type of series: functional. Put shortly:
(§2)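 Membranes from tetracycline-induced (24 h) Nox-expressing cells or human PMN (Nox2), sucrose-gradient purified; or xanthine oxidase. Incubated in PBS with Amplex Red, HRP and cofactors; NADPH (Nox) or xanthine starts ROS. Compound 1 nM–100 µM, 20 min at 37 °C, plate-reader. Background without membranes or agonist. Ki by Cheng-Prusoff; mean of ≥3 experiments in triplicate.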

Series [3] can be described thus: Cmax in Sprague-Dawley rat at 5 mg/kg, iv. The class given is ADME, organism-based. The arrangement: dose 5 mg/kg, route intravenous. Conditions: in vivo. Put shortly:
as §1

Series [4] is described as follows: Apparent permeability across human Caco2 cells at 10 uM after 2 hrs. The class given is ADME, cell-based. The following applies: Caco-2. The method in brief:
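Caco-2 monolayers grown 20 days, TEER >800 ohm·cm². Compound 10 µM final in HBSS pH 6.5 (1% DMSO), dosed apical (A→B) or basolateral (B→A), 2 h at 37 °C; both compartments sampled, LC–MS/MS cassette analysis with 5-point calibration.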

Series [5] deals with T2, NADPH oxidase 5 (Homo sapiens, UniProt Q96PH1).
T2 sequence (Q96PH1 whole entry): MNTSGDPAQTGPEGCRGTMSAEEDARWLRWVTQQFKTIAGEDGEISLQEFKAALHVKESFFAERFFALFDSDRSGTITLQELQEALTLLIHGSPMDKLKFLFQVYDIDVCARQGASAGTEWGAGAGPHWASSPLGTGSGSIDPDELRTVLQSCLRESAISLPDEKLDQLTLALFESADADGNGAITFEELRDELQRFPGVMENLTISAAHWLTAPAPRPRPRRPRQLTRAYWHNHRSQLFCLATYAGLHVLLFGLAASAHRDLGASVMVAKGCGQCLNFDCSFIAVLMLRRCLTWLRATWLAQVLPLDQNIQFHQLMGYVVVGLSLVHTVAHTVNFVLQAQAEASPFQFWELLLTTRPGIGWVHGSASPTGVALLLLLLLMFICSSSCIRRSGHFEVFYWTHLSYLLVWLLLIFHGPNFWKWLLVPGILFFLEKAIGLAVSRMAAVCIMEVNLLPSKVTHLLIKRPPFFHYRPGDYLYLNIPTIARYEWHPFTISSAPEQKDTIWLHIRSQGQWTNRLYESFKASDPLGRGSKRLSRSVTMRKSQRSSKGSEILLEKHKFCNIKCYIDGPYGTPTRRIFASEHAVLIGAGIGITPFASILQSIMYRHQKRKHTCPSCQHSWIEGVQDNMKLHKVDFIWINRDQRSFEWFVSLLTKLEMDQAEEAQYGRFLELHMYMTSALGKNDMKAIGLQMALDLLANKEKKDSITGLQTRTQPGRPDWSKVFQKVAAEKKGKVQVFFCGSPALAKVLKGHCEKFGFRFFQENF
As to the kind of experiment: Antagonist activity at human NOX5 assessed as inhibition of ROS production after 20 mins by cell-free amplex red assay. Type of series: functional. Put shortly:
as §2

For series [6], the system named is Salmonella typhimurium. Briefly: Genotoxicity in Salmonella Typhimurium at 100 uM by AMES test. The class given is toxicity, organism-based. The following applies: salmonella enterica subsp. enterica serovar typhimurium.
Series [7] addresses hERG (Homo sapiens, UniProt Q12809). As to the kind of experiment: Inhibition of hERG at 1 uM by patch clamp assay. Type of series: toxicity. For orientation: hERG is a cardiac potassium channel; its block is linked to QT prolongation.
Series [8] deals with Cytochrome P450 2D6 (Homo sapiens, UniProt P10635). As to the kind of experiment: Inhibition of human recombinant CYP2D6 by mass spectrophotometry. Type of series: ADME. Put shortly: (§3)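 Compound 0.1–25 µM (0.3% DMSO) incubated with microsomes, NADPH and isoform-specific probe substrate. CYP2C19, 2C9, 2D6, 3A4 metabolites measured by mass spectrometry; CYP1A2 by fluorescent metabolite. IC50 from reduced metabolite formation versus vehicle.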
Chain of Cytochrome P450 2D6 (P10635 whole entry, canonical isoform): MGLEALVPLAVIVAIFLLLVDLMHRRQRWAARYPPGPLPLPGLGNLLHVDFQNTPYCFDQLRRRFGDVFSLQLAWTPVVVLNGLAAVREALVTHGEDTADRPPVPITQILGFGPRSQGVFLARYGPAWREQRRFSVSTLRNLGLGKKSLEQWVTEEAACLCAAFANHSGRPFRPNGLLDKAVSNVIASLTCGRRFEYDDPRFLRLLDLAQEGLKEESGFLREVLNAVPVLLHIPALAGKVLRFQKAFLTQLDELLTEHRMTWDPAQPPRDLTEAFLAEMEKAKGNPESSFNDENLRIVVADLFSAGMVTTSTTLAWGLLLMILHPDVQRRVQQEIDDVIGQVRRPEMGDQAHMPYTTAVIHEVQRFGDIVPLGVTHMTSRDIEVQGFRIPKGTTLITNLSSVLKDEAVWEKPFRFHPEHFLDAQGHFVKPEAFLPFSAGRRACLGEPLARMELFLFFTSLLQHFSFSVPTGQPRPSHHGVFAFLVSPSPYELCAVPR

Series [9] in a line: Mutagenicity in micronucleus at 500 uM by in vitro assay. Type of series: ADME.
Series [10] has as its target T3, Cytochrome P450 1A2 (Homo sapiens, UniProt P05177).
T3 sequence (P05177 whole entry): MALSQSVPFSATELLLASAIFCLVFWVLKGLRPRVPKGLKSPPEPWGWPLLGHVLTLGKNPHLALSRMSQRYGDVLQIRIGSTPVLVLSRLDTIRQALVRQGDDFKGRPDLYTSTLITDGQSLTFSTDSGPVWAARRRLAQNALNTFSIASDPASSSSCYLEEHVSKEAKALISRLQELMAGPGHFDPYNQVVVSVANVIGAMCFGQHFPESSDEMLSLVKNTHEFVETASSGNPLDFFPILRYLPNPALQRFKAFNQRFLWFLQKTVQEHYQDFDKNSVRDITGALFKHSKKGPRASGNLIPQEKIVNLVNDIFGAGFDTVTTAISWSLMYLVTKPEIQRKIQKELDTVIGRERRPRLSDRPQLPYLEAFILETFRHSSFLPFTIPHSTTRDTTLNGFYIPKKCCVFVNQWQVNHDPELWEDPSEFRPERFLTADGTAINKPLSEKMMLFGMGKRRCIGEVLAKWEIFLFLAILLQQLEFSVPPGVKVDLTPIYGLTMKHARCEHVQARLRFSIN
Briefly: Inhibition of human recombinant CYP1A2 assessed as inhibition of fluorescent metabolite formation. Type of series: ADME. Put shortly: as §3

The target in series [11] is Xanthine dehydrogenase/oxidase (Homo sapiens, UniProt P47989). As to the kind of experiment: Inhibition of xanthine oxidase assessed as inhibition of ROS production after 20 mins by cell-free amplex red assay. Put shortly: as §2
Chain of Xanthine dehydrogenase/oxidase (P47989 whole entry): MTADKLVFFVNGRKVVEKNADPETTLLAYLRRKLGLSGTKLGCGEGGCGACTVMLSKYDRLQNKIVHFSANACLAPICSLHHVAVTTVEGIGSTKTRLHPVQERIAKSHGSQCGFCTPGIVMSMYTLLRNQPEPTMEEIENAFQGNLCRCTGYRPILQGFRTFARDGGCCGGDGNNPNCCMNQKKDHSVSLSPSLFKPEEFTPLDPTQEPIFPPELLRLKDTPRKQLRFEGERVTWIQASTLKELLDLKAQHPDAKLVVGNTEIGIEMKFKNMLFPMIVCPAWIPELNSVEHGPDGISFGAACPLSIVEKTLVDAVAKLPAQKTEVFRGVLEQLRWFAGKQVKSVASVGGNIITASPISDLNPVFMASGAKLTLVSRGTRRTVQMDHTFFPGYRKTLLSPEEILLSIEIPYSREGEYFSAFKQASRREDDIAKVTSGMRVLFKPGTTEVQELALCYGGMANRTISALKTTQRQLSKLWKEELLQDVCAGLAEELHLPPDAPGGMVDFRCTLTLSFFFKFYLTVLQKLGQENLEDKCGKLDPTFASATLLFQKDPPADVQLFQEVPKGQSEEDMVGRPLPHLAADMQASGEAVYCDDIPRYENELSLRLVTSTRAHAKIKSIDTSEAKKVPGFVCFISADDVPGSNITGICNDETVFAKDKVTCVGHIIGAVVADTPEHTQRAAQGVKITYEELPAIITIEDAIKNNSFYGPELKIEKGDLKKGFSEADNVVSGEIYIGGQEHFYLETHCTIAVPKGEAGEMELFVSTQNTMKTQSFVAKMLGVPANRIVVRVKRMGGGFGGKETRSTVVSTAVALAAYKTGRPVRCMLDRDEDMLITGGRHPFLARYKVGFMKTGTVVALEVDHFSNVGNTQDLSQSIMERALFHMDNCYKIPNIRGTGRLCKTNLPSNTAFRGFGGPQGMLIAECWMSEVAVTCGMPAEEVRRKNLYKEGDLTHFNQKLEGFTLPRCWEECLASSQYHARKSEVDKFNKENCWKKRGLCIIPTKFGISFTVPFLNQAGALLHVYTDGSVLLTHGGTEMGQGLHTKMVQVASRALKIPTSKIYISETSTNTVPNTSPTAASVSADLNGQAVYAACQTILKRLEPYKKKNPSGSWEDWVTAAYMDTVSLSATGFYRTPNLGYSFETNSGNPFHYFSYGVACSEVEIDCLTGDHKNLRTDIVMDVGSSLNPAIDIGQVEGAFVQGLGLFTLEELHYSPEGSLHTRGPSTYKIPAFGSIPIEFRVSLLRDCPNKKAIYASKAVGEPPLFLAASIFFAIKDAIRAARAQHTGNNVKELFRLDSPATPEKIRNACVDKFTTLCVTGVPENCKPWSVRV
For series [12], the system named is Salmonella typhimurium. As to the kind of experiment: Mutagenicity in Salmonella Typhimurium at 100 uM by AMES test. The class given is toxicity, organism-based. Conditions: salmonella enterica subsp. enterica serovar typhimurium.

Chain of hERG (Q12809 whole entry, canonical isoform): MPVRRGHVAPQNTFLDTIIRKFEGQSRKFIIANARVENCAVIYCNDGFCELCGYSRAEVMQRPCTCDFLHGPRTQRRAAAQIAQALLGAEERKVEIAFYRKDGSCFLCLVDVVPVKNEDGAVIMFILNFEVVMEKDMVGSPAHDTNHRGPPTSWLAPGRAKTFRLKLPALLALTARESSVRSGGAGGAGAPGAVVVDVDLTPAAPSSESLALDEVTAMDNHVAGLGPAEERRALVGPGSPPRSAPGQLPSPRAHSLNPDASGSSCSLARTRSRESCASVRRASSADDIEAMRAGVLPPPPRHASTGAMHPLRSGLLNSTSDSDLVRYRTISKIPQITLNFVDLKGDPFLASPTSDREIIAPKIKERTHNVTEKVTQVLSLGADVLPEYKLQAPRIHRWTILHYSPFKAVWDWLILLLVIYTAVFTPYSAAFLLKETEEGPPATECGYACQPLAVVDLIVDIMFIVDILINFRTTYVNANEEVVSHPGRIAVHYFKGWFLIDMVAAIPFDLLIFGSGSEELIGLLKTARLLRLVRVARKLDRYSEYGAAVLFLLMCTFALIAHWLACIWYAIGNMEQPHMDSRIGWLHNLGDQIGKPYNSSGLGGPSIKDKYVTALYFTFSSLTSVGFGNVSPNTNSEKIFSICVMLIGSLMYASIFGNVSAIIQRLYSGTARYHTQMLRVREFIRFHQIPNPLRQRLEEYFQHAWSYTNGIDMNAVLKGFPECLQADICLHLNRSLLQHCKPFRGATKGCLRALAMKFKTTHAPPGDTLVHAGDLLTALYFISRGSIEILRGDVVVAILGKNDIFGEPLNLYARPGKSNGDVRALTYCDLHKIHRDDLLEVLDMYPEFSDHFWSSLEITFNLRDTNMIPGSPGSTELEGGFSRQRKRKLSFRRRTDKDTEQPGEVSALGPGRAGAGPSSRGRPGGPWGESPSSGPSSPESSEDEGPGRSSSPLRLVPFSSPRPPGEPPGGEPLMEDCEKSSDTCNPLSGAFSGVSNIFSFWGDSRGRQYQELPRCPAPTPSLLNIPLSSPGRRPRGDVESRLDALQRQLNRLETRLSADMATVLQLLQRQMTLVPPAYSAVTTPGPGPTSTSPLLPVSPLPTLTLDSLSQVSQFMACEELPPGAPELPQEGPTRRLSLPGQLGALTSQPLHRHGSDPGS

In the case of `Cl.O=c1c2c3n(c(=O)cc2[nH]n1-c1ccccc1Cl)CCCN(Cc1ccccn1)C3`, in [1], the Vd is 0.47 L/kg. Also, the Ki in series [2] was 113 nM; in [5] it was 543 nM. This compound also registered a Cmax in [3] of 21800 ng/mL. Besides, the Papp at 2 h, 10 µM in [4] is 1.8 ×10⁻⁶ cm/s.
Consider `Cl.O=c1c2c3n(c(=O)cc2[nH]n1-c1ccccc1Cl)CCCN(Cc1ccccc1)C3`, for which, in series [1], the Vd amounted to 0.28 L/kg. For the same compound, the inhibitory constant (Ki) was 101 nM in series [2], 414 nM in series [5] and more than 30000 nM in series [11]. Moreover, the highest concentration (Cmax) in series [3] is 42300 ng/mL. Further, the Activity result in series [6], in series [9] and in [12] was “Non-toxic” throughout. The compound also returned an inhibition at 1 µM in series [7] of 8.7%. In addition, the IC50 in series [8] and in series [10] was more than 25000 nM each time. In addition, the apparent permeability coefficient (Papp) at 2 h, 10 µM in [4] stood at 42.2 ×10⁻⁶ cm/s.
